Data reported in ChEMBL document CHEMBL2385077, “Synthesis, local anaesthetic and antiarrhythmic activities of N-alkyl derivatives of proline anilides” (Eur J Med Chem, 2013).
Active and inactive are the calls of the source.

Columns and labels:
Mus musculus [1] = experiment: Antiarrhythmic activity in iv dosed Swiss albino mouse assessed as inhibition of calcium chloride-induced cardiac arrhythmia after 15 mins; type: functional; details: Heart, 0.25 h
Method in brief: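 Swiss albino mice received compound i.v. at doses up to ½ LD50 (acute i.v. toxicity measured beforehand). Fifteen minutes later arrhythmia was provoked by i.v. calcium chloride (3%, 280 mg/kg). ED50 was taken as the mean effective dose preventing arrhythmia-associated mortality, and was determined only when below ½ LD50.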

Mus musculus [2] = experiment: Antiarrhythmic index, ratio of LD50 for Swiss albino mouse to ED50 for calcium chloride-induced Swiss albino mouse; type: functional, Heart
Method in brief: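 ED50 taken as mean effective dose preventing arrhythmia-associated death, reported only when below ½ LD50. LD50 from acute i.v. toxicity in mice. Index computed as LD50/ED50.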

Rattus norvegicus [3] = experiment: Anesthetic effect in Wistar rat assessed as time taken for blockage of muscle contraction by infiltration local anaesthetic activity assay; type: functional, Muscle tissue
Method in brief: (§1)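 Shaved lumbar back skin of Wistar rats; electrical stimulation threshold for surface muscle contraction found first (rectangular pulses, 0.36 to 14.0 V, 0.3 ms, 50 Hz). 0.5% compound in saline given as 0.2 ml intradermal plus 0.2 ml subcutaneous. Threshold re-measured at 3 and 5 min, then every 5 min until back to baseline. Depth is % threshold change from initial; >2-fold rise = 100% anaesthesia. Six rats per compound.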

[4] = Toxicity in iv dosed Swiss albino mouse after 72 hrs; type: organism-based; details: in vivo
Method in brief: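 Albino Swiss mice of both sexes, 18-22 g, received aqueous solutions via tail vein at increasing doses. Mortality and behavioural changes followed for 72 h. LD50 reported in mg/kg with range in parentheses.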

Rattus norvegicus [5] = experiment: Anesthetic effect in Wistar rat assessed as duration of blockage of muscle contraction by infiltration local anaesthetic activity assay; type: functional, Muscle tissue; method in brief: as §1
Oryctolagus cuniculus = experiment: Surface anesthetic effect in New Zealand white rabbit assessed as time duration; type: functional
Method in brief: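 Rabbit corneal reflex test: 1% aqueous solution (0.25 ml) instilled into the conjunctival sac over 30 sec. Cornea touched with a pointer (up to 100 per series) at 8, 10, 12 and 15 min, then every 5 min. Six animals per compound; mean ± SEM.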

Rattus norvegicus [6] = experiment: Anesthetic effect in Wistar rat assessed as increase in threshold value by infiltration local anaesthetic activity assay relative to control; type: functional; method in brief: as §1
Rattus norvegicus [7] = experiment: Anesthetic effect in Wistar rat assessed as duration of complete blockage of muscle contraction by infiltration local anaesthetic activity assay; type: functional, Muscle tissue; method in brief: as §1
Rattus norvegicus [8] = experiment: Anesthetic effect in Wistar rat assessed as increase in depth of anesthesia after 35 mins by infiltration local anaesthetic activity assay relative to control; type: functional, organism-based; method in brief: as §1

SMILES | ED50 (Mus musculus [1]) [mg/kg] | Ratio LD50/ED50 (Mus musculus [2]) | Time (Rattus norvegicus [3]) [min] | LD50 at 72 h [4] [mg/kg] | Time (Rattus norvegicus [5]) [min] | Time (Oryctolagus cuniculus) [min] | Activity (Rattus norvegicus [6]) [%] | Time (Rattus norvegicus [7]) [min] | Activity (Rattus norvegicus [8])
Cc1ccc(NC(=O)C2CCCN2C2CCCCC2)c(C)c1.Cl (mixture of isomers) | 8.9 | 7.3 | 1 | 65 | 126.3 | 73.2 | – | – | –
CCCCN1CCCC1C(=O)Nc1c(C)cccc1C.Cl (mixture of isomers) | > 4.6 | – | 1 | 9.2 | – | 57.5 | 90 | 20 | –
Cc1cc(C)c(NC(=O)C2CCCN2C2CCCCC2)c(C)c1.Cl (stereo not drawn) [CYCLOMECAINE] | 2.9 | 5.2 | – | 15 | – | 124.5 | – | – | –
CCCCCCN1CCCC1C(=O)Nc1ccccc1C.Cl (mixture of isomers) | 5.6 | 6.3 | 1 | 35.5 | 115 | 75.7 | – | – | –
Cc1ccccc1NC(=O)[C@@H]1CCCN1Cc1ccccc1.Cl | 10.9 | 3.3 | – | 35.5 | – | – | – | – | –
CCCCN1CCCC1C(=O)Nc1ccccc1CC.Cl (mixture of isomers) | 7.1 | 4.2 | – | 30 | – | 12.7 | – | – | –
Cc1ccccc1NC(=O)C1CCCN1C1CCCCC1.Cl (mixture of isomers) | > 6.5 | – | – | 12.9 | – | 46.5 | – | – | –
CCCN1CCCC[C@H]1C(=O)Nc1c(C)cccc1C [ROPIVACAINE] | 3.7 | 3.8 | 1 | 14.1 | 80 | 58.4 | – | 58.8 | –
CCCCN1CCCC1C(=O)Nc1ccc(Br)cc1Br.Cl (mixture of isomers) | 69 | 3.5 | – | 239 | – | – | – | – | –
CCCCCN1CCCC1C(=O)Nc1ccccc1C.Cl (mixture of isomers) | 5.5 | 5.9 | – | 32.5 | – | 59.8 | – | – | –
CCCCN1CCCC1C(=O)Nc1ccccc1C(F)(F)F.Cl (mixture of isomers) | 5.8 | 6.1 | – | 35.5 | – | 20.4 | – | – | –
CCCCN1CCCC1C(=O)Nc1ccc(Cl)cc1Cl.Cl (mixture of isomers) | > 16.3 | – | – | 32.5 | – | – | – | – | –
CCCCN1CCCC1C(=O)Nc1ccccc1C.Cl (mixture of isomers) | 5.4 | 3 | 1 | 16.3 | – | 49.4 | – | 12.5 | –
CCCCN1CCCC1C(=O)Nc1ccccc1I.Cl (mixture of isomers) | 7.3 | 5.6 | – | 41 | – | 20.3 | – | – | –
Cc1ccccc1NC(=O)[C@@H]1CCCN1C.Cl | > 16.3 | – | – | 32.5 | – | – | – | – | –
Cl.O=C(Nc1ccccc1Cl)C1CCCN1C1CCCCC1 (mixture of isomers) | 13.7 | 6.9 | – | 95 | – | 41.3 | – | – | –
CCCCN1CCCCC1C(=O)Nc1c(C)cccc1C (stereo not drawn) [BUPIVACAINE] | 3.5 | 2.5 | 1 | 8.9 | 155 | 94 | – | 102.5 | –
CCN1CCCC1C(=O)Nc1ccccc1C.Cl (mixture of isomers) | > 18.4 | – | – | 36.8 | – | – | – | – | –
CCCCN1CCCC1C(=O)Nc1ccccc1C (racemic) | – | – | – | – | – | – | – | – | inactive
CCN(CC)CC(=O)Nc1c(C)cccc1C [LIDOCAINE] | 7.7 | – | – | – | – | 37.8 | – | – | –
CCCCN1CCCC1C(=O)Nc1ccc(C)cc1C.Cl (mixture of isomers) | > 30 | – | – | 60 | – | 59 | – | – | –
